According to paper PMC5087331 (Journal of Medicinal Chemistry, 2016):
Values belong to the compound of their own block, whether it stands above or below them.

Experiments:
UTI89KAN (UPEC) [1] = assay: Treatment of chronic urinary tract infection in mice; format: in vivo, C3H/HeN female mice; conditions: chronic UTI
Outline: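 Female C3H/HeN mice were infected transurethrally with 1–2 × 10^8 UTI89KAN. Urine titers were taken on day 12, and mice with ≥10^5 were counted as chronic. At 2 weeks they received oral test compound (25 or 50 mg/kg) in 100 μL 10% cyclodextrin. Bladders were harvested at set times after dosing and plated on kanamycin LB. Geometric means; Mann–Whitney versus vehicle or 0 h.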

UTI89KAN (UPEC) [2] = assay: Prophylactic treatment of acute urinary tract infection in mice; format: in vivo, C3H/HeN female mice; conditions: 25 mg/kg PO 30 min prior to UPEC infection, bacterial titers 6 h postinfection
Outline: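 6–8-week female C3H/HeN mice were dosed orally with 25 mg/kg test compound in 10% cyclodextrin. After 30 min they were inoculated transurethrally under isoflurane with 1–2 × 10^7 UTI89KAN (grown 2 × 24 h static in LB, 37 °C; washed, in PBS). At 6 h, bladders were homogenised and plated on LB + 50 μg/mL kanamycin. Geometric means from ≥2 experiments; Mann–Whitney versus vehicle.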

[3] = target: FimH lectin domain (FimHL) (Escherichia coli, UniProt P08191); assay: Differential scanning fluorimetry; format: binding; conditions: isothermal shift melting point assay
Outline: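 FimH lectin domain (FimHL) at 10 μM, heated with or without 100 μM mannoside. Melting temperature measured by differential scanning fluorimetry. Value is the shift in melting temperature relative to protein without mannoside.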

[4] = system: clinical E. coli strain UTI89; assay: Hemagglutination inhibition; format: cell-based, Escherichia coli
[5] = 25 mg/kg oral, 12 h post treatment

Sequence of FimH lectin domain (FimHL) (P08191 22-179): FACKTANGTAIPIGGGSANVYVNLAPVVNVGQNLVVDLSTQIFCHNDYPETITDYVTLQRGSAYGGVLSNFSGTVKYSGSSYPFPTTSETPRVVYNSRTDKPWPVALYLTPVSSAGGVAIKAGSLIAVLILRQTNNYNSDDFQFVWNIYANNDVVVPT

Structure (SMILES): CNC(=O)c1cccc(-c2ccc([C@@H](O)[C@H]3O[C@H](CO)[C@@H](O)[C@H](O)[C@@H]3O)c(C)c2)c1 [21R, 4′-[(α-D-Mannopyranosyl)-(R)-hydroxymethyl]-N,3′-dimethyl-[1,1′biphenyl]-3-carboxamide]
- bladder burdens relative to untreated mice (UTI89KAN (UPEC) [1]; [5]): three logs lower
- change in bladder burdens compared to vehicle (UTI89KAN (UPEC) [1]; [5]): dramatic and significant decrease in CFUs

Structure (SMILES): CNC(=O)c1cccc(-c2ccc(O[C@H]3O[C@H](COC(C)=O)[C@@H](OC(C)=O)[C@H](OC(C)=O)[C@@H]3OC(C)=O)c(C)c2)c1 [23a, 4′-(2,3,4,6-Tetra-O-acetyl-α-D-mannopyranosyloxy)-N,3′-dimethyl-[1,1′biphenyl]-3-carboxamide]
- change in bladder burdens compared to vehicle (UTI89KAN (UPEC) [1]; [5]): similar, but statistically significant, decrease in bladder burdens
- efficacy compared to 23 as prophylaxis therapy (UTI89KAN (UPEC) [2]): improved efficacy compared to 23

- binding affinity to FimH relative to 1 [3]: equivalent binding affinity to FimH
Structure (SMILES): COC(=O)c1cccc(-c2ccc(N[C@H]3O[C@H](CO)[C@@H](O)[C@H](O)[C@@H]3O)cc2)c1 [compound 2, 4′-(α-D-Mannopyranosylamino)-[1,1′biphenyl]-3-carboxylic Acid Methyl Ester]

Structure (SMILES): CNC(=O)c1cccc(-c2ccc([C@H](O)[C@H]3O[C@H](CO)[C@@H](O)[C@H](O)[C@@H]3O)cc2)c1 [6S, 4′-[(α-D-Mannopyranosyl)-(S)-hydroxymethyl]-N-methyl-[1,1′biphenyl]-3-carboxamide]
- fold less potency in the HA assay than 5 ([4]; comparator 5): 25 fold

Structure (SMILES): CNC(=O)c1cccc(-c2ccc(O[C@H]3O[C@H](COC(=O)CN(C)C)[C@@H](O)[C@H](O)[C@@H]3O)c(C)c2)c1 [23c, 4′-[6-O-(N,N-Dimethylaminoacetyl)-α-D-mannopyranosyloxy]-N,3′-dimethyl-[1,1′biphenyl]-3-carboxamide]
- efficacy compared to 23 as prophylaxis therapy (UTI89KAN (UPEC) [2]): did not show enhanced efficacy

- binding affinity to FimH relative to 1 [3]: equivalent binding affinity to FimH
Structure (SMILES): COC(=O)c1cccc(-c2ccc(S[C@H]3O[C@H](CO)[C@@H](O)[C@H](O)[C@@H]3O)cc2)c1 [compound 3, 4′-(α-D-Mannopyranosylthio)-[1,1′biphenyl]-3-carboxylic Acid Methyl Ester]

Structure (SMILES): CNC(=O)c1cccc(-c2ccc(C[C@H]3O[C@H](CO)[C@@H](O)[C@H](O)[C@@H]3O)c(C)c2)c1 [compound 22, 4′-[(α-D-Mannopyranosyl)methyl]-N,3′-dimethyl-[1,1′biphenyl]-3-carboxamide]
- fold decrease in activity relative to 23 ([4]; comparator 23): 30 fold

Structure (SMILES): CNC(=O)c1cc(C(=O)NC)cc(-c2ccc(O[C@H]3O[C@H](CO)[C@@H](O)[C@H](O)[C@@H]3O)c(C)c2)c1 [compound 24]
- change in bladder burdens compared to vehicle (UTI89KAN (UPEC) [1]; [5]): noticeable, but not significant, decrease in bladder burdens
- bladder burden at 6 h (UTI89KAN (UPEC) [1]; 50 mg/kg oral): 10^4 CFUs
- bladder burden at 12 hours (geometric mean) (UTI89KAN (UPEC) [1]; 50 mg/kg oral): 10^5
- bladder burden 2 h postdosing (UTI89KAN (UPEC) [1]; 50 mg/kg oral, from 10^7 CFUs at 0 h): approximately 10^5 CFUs
- fold more potent than 23 in HA assay ([4]; comparator 23): 4 fold

Structure (SMILES): CNC(=O)c1cccc(-c2ccc(O[C@H]3O[C@H](COP(=O)(O)O)[C@@H](O)[C@H](O)[C@@H]3O)c(C)c2)c1 [23b, 4′-(6-Dihydrogen Phosphate-α-D-mannopyranosyloxy)-N,3′-dimethyl-[1,1′biphenyl]-3-carboxamide]
- efficacy compared to 23 as prophylaxis therapy (UTI89KAN (UPEC) [2]): improved efficacy compared to 23
